In ChEMBL document CHEMBL4513216, “Probing the Open Global Health Chemical Diversity Library for Multistage-Active Starting Points for Next-Generation Antimalarials” (ACS Infect Dis, 2020):

Assay: Toxicity liver stage against HepG2, at 10uM
Assay type: cell-based
Design: test concentration 10 uM, cell line HepG2-A16-CD81EGFP
Details: human, HepG2-A16-CD81EGFP cells; read-out: INHIBITION
How it was run: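 Uninfected HepG2-A16-CD81EGFP cells, 3 × 10^3 per well, 1536-well, plated on prespotted compound at 10 μM final, parasite-free screening media added to match infected plates; puromycin 10 μM positive, DMSO 0.5% negative; run in parallel with 48 h PbLuc assay at 37 °C, 5% CO2; viability by CellTiter-Glo luminescence, normalized to controls.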

Row | Structure (SMILES) | cytotoxicity at 10 µM [%]
1 | O=C(N[C@@H]1CNCCC[C@H]1O)c1ccc(OCCN2CCOCC2)cc1 | 3.11
2 | Cn1cncc1-c1nnc([C@H]2CCN(CC3CCCCC3)C2)o1 | -4.65
3 | CC[C@H]1CN(C(=O)C2CC2)CC[C@H]1CC(=O)NCCN1CCOCC1 | -7.3
4 | Cc1ccc(Oc2ncccc2C(=O)N(C)CC2OCCO2)c(C)c1 | 3.54
5 | COc1ccc(C(=O)Nc2ccccc2C(C)C)c(OC)n1 | 3.66
6 | CC[S+](CC)[c-]1c(=O)[nH]c(=O)n(CCc2ccc(F)cc2)c1=O | 4.12
7 | C[C@H]1C[C@H]2CN(C(=O)C3=CCCCC3)CC[C@H]2O1 | 4.76
8 | CN(C)C(=O)NCc1nnc2n1CCN(Cc1ccsc1)C2 | 8.31
9 | COCCN1CCC2(COCc3c(C)nc(N(C)C)nc32)C1 (configuration not stated) | -132
10 | CC(=O)N1[C@H](Cn2cncn2)C[C@@H]2CN(Cc3nccs3)CC[C@@H]21 | 10
11 | CCN1C(=O)C[C@@H]2[C@@H]1CCN2S(=O)(=O)Cc1ccc(C)cc1 | -6.22
12 | CNC(=O)c1cc2c(nc1NCC1CC1)CCN(c1ncccn1)CC2 | 0.283
13 | Cc1cccc(CN2CC[C@@H]3[C@@H]2CCN3C(=O)c2cnoc2C)n1 | -21.1
14 | CS(=O)(=O)NC[C@]12COC[C@H]1CN(C(=O)Cc1ccccc1F)C2 | -2.57
15 | Cc1c(-c2cc(C(F)F)nc3sc(C(N)=O)c(N)c23)cnn1C | 10.1
16 | CCC(=O)Nc1nnc(CCOc2ccccc2)s1 | 7.16
17 | OCc1n[nH]c(-c2ccc(F)cc2)n1 | -4.64
18 | Cc1sc(C(=O)NC(C)C)cc1S(=O)(=O)N(C)C | -7.84
19 | Cc1cncnc1C1CCN(CC(N)=O)CC1 | -6.84
20 | CCc1nnc2n1CCN(C(=O)C1CCC(n3cccc3)CC1)C2 (configuration not stated) | -1.5
21 | COc1ccccc1N1CCN(C(=O)c2ccoc2)CC1 | 11.5

Row | Structure (SMILES) | cytotoxicity at 10 µM [%]
22 | Cc1cc(F)ccc1N1CCCC(NS(=O)(=O)CCCF)C1=O (configuration not stated) | -3.14
23 | CN(CC(=O)NCc1cc2ccccc2o1)S(C)(=O)=O | 4.59
24 | Cc1cc(NCc2cn(C)nc2-c2cccnc2)n(C)n1 | 12
25 | Cc1c(NC(=O)NC(C)CCO)cccc1OC1CCCC1 (configuration not stated) | -7.18
26 | NC(=O)C1CCN(CCCc2ccc(C(F)(F)F)cc2)CC1 | -0.85
27 | CCN(CC)c1ccc(CNC(=O)c2ccccn2)cn1 | 10.8
28 | O=C(c1cnc(NCC2CCCO2)c(Cl)c1)N1CCOCC1 (configuration not stated) | 0.0875
29 | c1nc(N2CCCC(Cn3cncn3)C2)c2ccsc2n1 (configuration not stated) | 5.68
30 | Cc1ccc(OCCNc2cccc(C(=O)N3CCOCC3)c2)cc1 | 4.14
31 | COC(=O)[C@H](C)NC(=O)Cc1c(C)nc2c(c1C)c(=O)[nH]n2C | 10.7
32 | CN(CC(N)=O)S(=O)(=O)c1ccc(F)cc1F | 4.26
33 | CCn1cnnc1C1CCN(C(=O)c2cnn(C(C)(C)C)c2)CC1 | 4.78
34 | CCOC(C)c1nc(Cn2cc(C(=O)NC)ccc2=O)cs1 (configuration not stated) | -0.315
35 | CC(C)(O)CSCCNC(=O)c1ccc(F)cc1Cl | -10.9
36 | Clc1cncc(NCc2cccc(COC3CCOCC3)c2)n1 | 14.6
37 | CN(Cc1nnc(C2CC2)o1)C(c1ccc(F)cc1)c1cccnc1 (configuration not stated) | -4.06
38 | Cc1ccccc1C(C)(C)CNC(=O)CCSc1nnnn1C | 6.51
39 | Cc1nc(O)ccc1C(=O)NCc1ncoc1C | 5.68
40 | Cc1[nH]ccc1C(=O)NCc1ncoc1C | -2.45
41 | CS(=O)(=O)N1CCN(c2cc(N3CCCC3CO)ncn2)CC1 (configuration not stated) | 3.51
42 | CC(C)(C)c1cnc(CNc2cccc(Cn3cnnc3)c2)o1 | 2.72

Row | Structure (SMILES) | cytotoxicity at 10 µM [%]
43 | Cc1cccc(N2CCN(C(=O)CCc3ccsc3)C(C)C2)n1 (configuration not stated) | 18.4
44 | CC(C)(C)C(O)CN1CCN(CC(=O)NC(C2CC2)C2CC2)CC1 (configuration not stated) | 3.51
45 | CN(C(=O)c1cccnc1OCC(F)F)c1ccc2c(c1)CCO2 | 3.47
46 | CCOc1ccnc(N2CCN(C(=O)CCc3ccncc3)CC2)n1 | -0.662
47 | CCOCCCNC(=O)c1ccccc1S(C)(=O)=O | -1.58
48 | O=C(c1ccc[nH]1)N1CCCn2c(nnc2Cn2cccn2)C1 | 8.06
49 | COCC1CN(C(=O)c2ccco2)Cc2nccn2C1 (configuration not stated) | -107
50 | CCOC[C@@H]1CC[C@H]2[C@H](CCN2S(=O)(=O)c2ccc(F)cc2)O1 | 1.39
51 | COc1cccc(CN(C)C(C)c2ccon2)c1OCCn1ccnc1 (configuration not stated) | -5.17
52 | CCc1nc(C)c([C@H]2CN(C)C[C@@H]2C(=O)NCc2ccccn2)[nH]1 | 2.77
53 | COc1ccc(C2(C(=O)N3C[C@@H](C(=O)O)[C@H](C(C)C)C3)CC2)cc1 | -8.36
54 | COc1ccc(-c2ccc(C(=O)N3CCC[C@@H]3CO)o2)cc1 | 7.44
55 | CC(C)Cc1cc(C(=O)NC(C)(C)c2nnc(N)s2)n(C)n1 | 0.91
56 | COCCc1nc(CN2CC(C)(c3ccccc3)CCC2=O)no1 (configuration not stated) | -3.07
57 | N#Cc1cccnc1N1CCCC(CO)(Cc2ccccc2F)C1 (configuration not stated) | 4.01
58 | CCSCCn1cc(-c2nccs2)nn1 | 0.935
59 | Cc1nn(C2CCCCC2)c2nc(C(C)(C)CN3CCOCC3)[nH]c12 | -3.64
60 | O=C(CSc1ccncc1)N1CCC2(CC1)c1ccccc1CC2O (configuration not stated) | -2.36
61 | CCN(Cc1ccncc1)C(=O)c1cn(CCCc2ccccc2)nn1 | 3
62 | O=C(O)c1cccc(C2CCCN(S(=O)(=O)N3CCOCC3)C2)c1 (configuration not stated) | 9.45
63 | COc1nc(C)c(C(=O)N(C)Cc2nc(-c3ccccn3)no2)s1 | -8.44

Row | Structure (SMILES) | cytotoxicity at 10 µM [%]
64 | Cc1cc(C[C@@H]2COC[C@@H]2NC(=O)CN2CCCN(C)CC2)on1 | -15
65 | CN(CCCOc1ccccc1)Cc1nc2c(cnn2C)c(=O)[nH]1 | -3.23
66 | Cc1ccc(C2CCCN2S(=O)(=O)N(C)CCc2ccccn2)o1 (configuration not stated) | -5.31
67 | Cc1cc(C)n(CCC(=O)N2CCC(Nc3cccnn3)CC2)n1 | -6.36
68 | O=C(NCCCn1cncn1)N1CCC(N2CCCCC2)CC1 | -7.01
69 | Cc1ccccc1OCC(O)CN1CCC(c2ccn[nH]2)CC1 (configuration not stated) | 0.531
70 | Cc1cnn(CC2CCCCN2Cc2nnsc2Cl)c1 (configuration not stated) | -2.93
71 | Cc1cc(NC(=O)NCC(C)N2CCOCC2)n(C)n1 (configuration not stated) | -18.3
72 | O=C(c1ccn(-c2ccc(F)cc2)n1)N1CCCC(n2ccnc2)C1 (configuration not stated) | -16.3
73 | Cc1ccc(OCCC(=O)N2CCC(c3nncn3C)CC2)c(C)c1 | -6.27
74 | Cc1ncc(CN2CCCC(c3cc(C(F)(F)F)[nH]n3)C2)s1 (configuration not stated) | -17.8
75 | CCN1CCC(CNC(=O)Nc2cc(C)on2)C1 (configuration not stated) | -7.33
76 | O=C1NCC(C(=O)Nc2ncc(Cc3ccccc3F)s2)N1 (configuration not stated) | -1.11
77 | CCc1n[nH]c(C2CN(Cc3nnc(C4CC4)n3C)CCO2)n1 (configuration not stated) | 5.25
78 | CN1CC2(CCN(Cc3cccnc3)CC2)c2cccc(F)c21 | 10.7
79 | COCCC(=O)N1CCn2cc(CN3CCN(C)CC3)nc2C1 | -3.13
80 | CNC1CCCN(Cc2noc(C3CC3)n2)C1 (configuration not stated) | 0.95
81 | Fc1cnc(N2CCCn3c(CN4CCOCC4)nnc3C2)nc1 | -138
82 | COCCN1C[C@@H]2CCCO[C@@H]2[C@H](NC(=O)c2cnccn2)C1 | 0.766
